Data published in ChEMBL document CHEMBL3352211, “Ganoboninketals A-C, Antiplasmodial 3,4-seco-27-Norlanostane Triterpenes from Ganoderma boninense Pat” (J Nat Prod, 2014).

What was measured:
Plasmodium falciparum = assay: Antiplasmodial activity against Plasmodium falciparum 3D7 infected in human RBC assessed as reduction in parasitemia after 48 hrs by fluorescence assay; format: functional, organism-based; conditions: 3D7, 48 h
Summary of the method: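 P. falciparum 3D7 was grown in human RBCs in Albumax II-supplemented RPMI 1640. Assay cultures at 2% hematocrit and 1% parasitemia were exposed to compounds (DMSO solvent) for about 48 h at 37 °C. Parasite DNA was labelled with PicoGreen in TE buffer pH 7.5 with 2% Triton X-100 for 30 min in the dark and read at ex 485 / em 538 nm. IC50 came from linear interpolation; three independent experiments, each in triplicate.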

RAW264.7 [1] = assay: Cytotoxicity against mouse RAW264.7 cells assessed as reduction in cell viability at 200 uM; format: cell-based; conditions: raw264.7, 200 µM
HeLa = assay: Cytotoxicity against human HeLa cells assessed as reduction in cell viability after 72 hrs by MTT assay; format: functional, cell-based
Summary of the method: (§1)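 Cells were exposed to compounds (DMSO solvent) for 72 h at 37 °C in 5% CO2. MTT (0.5 mg/mL in medium) was added for 4 h, and formazan was dissolved in DMSO and read at 540 nm. Inhibition rates were plotted against concentration to give IC50 (±SD); three independent experiments, each in triplicate.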

RAW264.7 [2] = assay: Antiinflammatory activity in mouse RAW264.7 cells assessed as inhibition of NO production after 24 hrs by Griess assay; format: functional, cell-based; conditions: RAW264.7, 24 h
Summary of the method: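 RAW 264.7 mouse macrophages were kept in RPMI 1640 with 10% heat-inactivated FBS, penicillin and streptomycin at 37 °C and 5% CO2. They were seeded at 5 × 10^5 cells/mL. After 1 h, LPS (1 mg/mL as printed) and graded compound concentrations (DMSO solvent) were added for 24 h. Supernatant NO was measured by Griess reaction.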

A549 = assay: Cytotoxicity against human A549 cells assessed as reduction in cell viability after 72 hrs by MTT assay; format: functional, cell-based; conditions: A549, 72 h; summary of the method: as §1

Structure (SMILES) | IC50 (Plasmodium falciparum) [nM] | IC50 (RAW264.7 [2]) [µM] | Activity (RAW264.7 [1]) | IC50 (HeLa) [µM] | IC50 (A549) [µM]
C=C(C)[C@@H]1C[C@H](OC(C)=O)C2=C(C(=O)C[C@]34CO[C@@]5(CC)CC[C@](C)(O5)[C@H]3CC[C@@]24C)[C@@]1(C)CCC(=O)OC | 4000 | 98.3 | Non-toxic | > 100 | 47.6
C=C(C)[C@@H]1C[C@H](OC(C)=O)[C@]23OC[C@]4(CC(=O)[C@@H]2[C@@]1(C)CCC(=O)OC)[C@@]3(C)CC[C@@]41O[C@@]2(CC)CC[C@]1(C)O2 | 1700 | 60.9 | Non-toxic | > 100 | 35.8
C[C@@H]1CC[C@H]2[C@@H](C)C(=O)O[C@@H]3O[C@@]4(C)CC[C@@H]1[C@]32OO4 [ARTEMISININ] | 30.4 |  |  |  | 

Continued by falling IC50 (RAW264.7 [2]), values first:

IC50 (Plasmodium falciparum) [nM] | IC50 (RAW264.7 [2]) [µM] | Structure (SMILES) | Activity (RAW264.7 [1]) | IC50 (HeLa) [µM] | IC50 (A549) [µM]
 | 53.7 | C[C@]12CCC(=O)C=C1CC[C@@H]1[C@@H]2[C@@H](O)C[C@@]2(C)[C@H]1CC[C@]2(O)C(=O)CO [HYDROCORTISONE] |  |  | 
7900 | 24.3 | C=C(C)[C@@H]1CC(=O)C2=C(C(=O)C[C@]34CO[C@@]5(CC)CC[C@](C)(O5)[C@H]3CC[C@@]24C)[C@@]1(C)CCC(=O)OC | Non-toxic | 65.5 | > 100
